In ChEMBL document CHEMBL3627704, “Synthesis, quorum sensing inhibition and docking studies of 1,5-dihydropyrrol-2-ones” (Bioorg Med Chem, 2015):
The source made the active and inactive calls. The calls are words filed in the database; no cut-off is given here.

What follows are molecules tested on Escherichia coli (assay: Inhibition of quorum sensing in Escherichia coli JB357 expressing green fluorescent protein assessed as reduction of OHHL-induced GFP expression after 2 hrs by fluorescence assay relative to OHHL).
Summary of the method: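 E. coli JB357 carrying Vibrio fischeri luxR-PluxI-gfp(ASV) reporter; OHHL at final 10, 20, 50 or 100 nM in culture medium, triplicate wells, with dihydropyrrol-2-one at 0–10 mg/mL. Incubated 2 h at 37 °C; GFP fluorescence read relative to solvent control (100%). ID40 taken for each OHHL level and plotted against OHHL. AIC40 is the gradient of the fit forced through origin (inhibitor mol : OHHL mmol).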

Row | Compound | inhibition | Ratio
1 | CCCC(O)C1=CC(=C(Br)Br)N(c2ccccc2)C1=O (stereo unspecified) | inactive | 
2 | CCCCCCCCCCCCN1C(=O)C=C(Br)C1=C(Br)Br | inactive | 
3 | CCCCCCC1=CC(=C(Br)Br)N(Cc2ccccc2)C1=O |  | 140
4 | CCCCC1=C(Br)/C(=C/Br)N(CCCC)C1=O |  | 279
5 | CCCCCC(Br)C1=CC(=C(Br)Br)N(c2ccccc2)C1=O (stereo unspecified) | inactive | 
6 | CCCCCCCCN1C(=O)C=C(Br)C1=C(Br)Br | inactive | 
7 | CCCCCCC1=C(Br)/C(=C/Br)N(c2ccccc2)C1=O | inactive | 
8 | CCCCC1=CC(=C(Br)Br)N(CCCC)C1=O | inactive | 
9 | CCCCCCC1=C(Br)/C(=C/Br)N(CCCC)C1=O | inactive | 
10 | CCCCN1C(=O)C=C(Br)/C1=C/Br |  | 19
11 | CCCCC1=CC(=C(Br)Br)N(Cc2ccccc2)C1=O |  | 220
12 | CCCCCCN1C(=O)C=C(Br)C1=C(Br)Br | inactive | 
13 | CC(C)CN1C(=O)C=C(Br)C1=C(Br)Br |  | 65
14 | CCCCCCCCN1C(=O)C=C(Br)/C1=C/Br |  | 20
15 | CCCCCCC1=C(Br)/C(=C/Br)N(Cc2ccccc2)C1=O | inactive | 
16 | O=C1C=C(Br)C2(CBr)OCCN3C(=O)C=C(Br)C3(CBr)OCCN12 (stereo unspecified) |  | 78
17 | CCCCC1=C(Br)/C(=C/Br)N(Cc2ccccc2)C1=O | inactive | 
18 | CCCCCCN1C(=O)C=C(Br)/C1=C/Br | inactive | 

Row | Compound | inhibition | Ratio
19 | O=C1C=C(Br)C(=C(Br)Br)N1Cc1ccccc1 |  | 150
20 | CCCC(Br)C1=CC(=C(Br)Br)N(c2ccccc2)C1=O (stereo unspecified) |  | 1.95
21 | CCCCCC(O)C1=CC(=C(Br)Br)N(Cc2ccccc2)C1=O (stereo unspecified) | inactive | 
22 | CCCCC1=CC(=C(Br)Br)N(c2ccc(C)cc2)C1=O | inactive | 
23 | O=C1C=C(Br)/C(=C/Br)N1c1ccccc1 | inactive | 
24 | O=C1C=C(Br)C2(CBr)OCCCN3C(=O)C=C(Br)C3(CBr)OCCCN12 (stereo unspecified) |  | 112
25 | CC(C)CN1C(=O)C=C(Br)/C1=C/Br | inactive | 
26 | CCCCCC(O)C1=CC(=C(Br)Br)N(c2ccccc2)C1=O (stereo unspecified) | inactive | 
27 | CCCC(Br)C1=CC(=C(Br)Br)N(Cc2ccccc2)C1=O (stereo unspecified) | inactive | 
28 | CCCCN1C(=O)C=C(Br)C1=C(Br)Br | inactive | 
29 | CCCCCCC1=CC(=C(Br)Br)N(c2ccccc2)C1=O |  | 248
30 | O=C1C=C(Br)/C(=C/Br)N1Cc1ccccc1 |  | 26
31 | CCCCCCC1=CC(=C(Br)Br)N(CCCC)C1=O | inactive | 
32 | CCCCCC(Br)C1=CC(=C(Br)Br)N(Cc2ccccc2)C1=O (stereo unspecified) | inactive | 
33 | CCCCC1=CC(=C(Br)Br)N(c2ccccc2)C1=O |  | 97
34 | CCCC(O)C1=CC(=C(Br)Br)N(Cc2ccccc2)C1=O (stereo unspecified) | inactive | 
35 | CCCCCCCCCCCCN1C(=O)C=C(Br)/C1=C/Br | inactive | 
36 | CCCCC1=C(Br)/C(=C/Br)N(c2ccccc2)C1=O | inactive | 
